Fewer inactive variants are shown than the library holds.
B1: tRNA (parent)
chain: GUUCCGUUGGCGUAAUGGUAACGCGUCUCCCUCCUAAGGAGAAGACUGCGGGUUCGAGUCCCGUACGGAACG

Variants of: B1
Assay: yeast fitness relative to wild type (ratio to wild type); higher = fitter; tRNA-Arg(CCU), competitive growth, 37 C, YPD
Outline: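 Variants of the tRNA-Arg(CCU) gene, chemically synthesised with a 3% per-site mutation rate at 69 sites, were placed at the native genomic locus in Saccharomyces cerevisiae. The pooled strains were competed in YPD at 37°C for 24 hours in six parallel replicates. Gene amplicons from the start population and from each end population were read by 100-nucleotide paired-end sequencing. Darwinian fitness relative to wild type came from changes in genotype frequencies; genotypes needed ≥ 100 starting reads, and estimates < 0.5 were set to 0.5.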

Variant	yeast fitness
GUUCCGUUGGCGUAAUGGUAAACCGUCUCCCUCCUAAGGAGAAGACUGGGGGUUCGAGUCCCGUACGGAACG [C22A G23C C49G]	≤ 0.5
GUUCCGAUCGCGUAAUGGUAACGCGUCUCCCUCCUAAGGCGAAGACUGCGGGUUCGAGUCCAGUACGGAACG [U7A G9C A40C C62A]	≤ 0.5
GUUCCAUUGGCGUAAUGGUUACGCAUCUCCCUCCUAAGGAGAAGACUGCGGGUUCGAGUCCCGUACGGAACG [G6A A20U G25A]	0.574
GUUCCGUUGGCGUAAUGGUAACGCGUGUCCCUCCUAAGGAGAAGACUGCAGGUUCGAGUGCCGUACGGAACG [C27G G50A C60G]	0.778
GUUCCGUUGGCGUGAUGGUAACGUGUCUCCCUCCUAAGGAGAAGACUGUGGGUUCGAGUCCCGUACGGAACG [A14G C24U C49U]	0.675
GUUCCGUUGGCGUAAUGGUGACGCGUCUCCCUCCUAAGGAGAAGACUGCGGGUUCGAGUCCCGUACAGUACG [A20G G67A A69U]	0.516
GUUCCGUUGGUGUAAUGGUAACGCCUCUGCCUCCUAAGGAGAGGACUGGGGGUUCGAGUCCCGUACGGAACG [C11U G25C C29G A43G C49G]	0.546
GUUCCGUUGGAGUAAUGGUUACGCGUCUCCCUCCUAAGGAGAAGACCGCGGGUUCGAGUGCCGUACGGAACG [C11A A20U U47C C60G]	≤ 0.5
GUUCCGUUGGCGUAUUGGUAACGCGUCUCCCUCCUAAGGAGAAGACUGCGGGUUCGAGUCCCGUACGCAACG [A15U G68C]	0.671
GUUCCGUUGGCGUAAUGGAAACGCGUCUCGCUCCUAAGCAGAAGACUGCGGGCUAGAGUCCCGUACGGAACG [U19A C30G G39C U53C C55A]	≤ 0.5
GUUCCGUAGGCGUAAUGGUAACGUGUCUCCCUCCUAAGGCGCAGUCUGCGGGUUCGAGUCCCGUACGGAACG [U8A C24U A40C A42C A45U]	≤ 0.5
GUUCCGUUGGCGUAAUGGCAACGUGUCUCCCUCCUAAGGAGAAGACUGCGGGUUCGAGUCCCGUACGGAUCG [U19C C24U A70U]	0.849
GUUCCGUGGGCGUAAUGGUAACGCGUCACCCUCGUAAGCAGAAGACUGCGGGUUCGGGUCCCGUAUGGAACG [U8G U28A C34G G39C A57G C66U]	≤ 0.5
GUUACGUUGGCGUAAUGGUAACGCGUCUCCCUCGUAACGAGAAGACUGCGGGUUCGAGUCCCGUACGGAGCG [C4A C34G G38C A70G]	≤ 0.5
GUUCCGUUGGCGUAAUGGUAACGCGUCUCUCUCCUCGGGAGAAGACCGCGGGUUCGAGUCCCGUACGGAACG [C30U A36C A37G U47C]	≤ 0.5
GUUCCGUUGGCGUAAUGGUAAGGCGUCUCCCUCCUAAGGUGACGACUGCGGGUUCGAGUCCCGUACGGAACG [C22G A40U A43C]	0.698
GUUCCGUUGGCGUAAUGGUAACGCGUCUCCCUCCUAAGCAGAAGACUCCGGGUUCGAGUCCGGUACGGAACG [G39C G48C C62G]	≤ 0.5
GUUCGGUUGGCGUCAUGGUAACGCGUCUCCCUCCUAACAAGACGACUGCGGGUUCGAGUGCCGUCCGGAACG [C5G A14C G38C G39A A43C C60G A65C]	≤ 0.5
GGUCCGUUGGCGUAAUGGUAACGCGUCUCCCUCCUAAGGAGAAGACGGCGGGUUCGAGUCCCGUACGGAACG [U2G U47G]	0.546

Variant	yeast fitness
GUUCCGUUGACGUAAUGGUAACGCGUCUCCCUCCUAAGGAGAAGACUGCGGGUUCGAGUCCCGUACGGAGCG [G10A A70G]	0.743
GUUCCGUUAGCGUAAUGGGAACGCGUCUCCGUCCUAAGGAGAAGACUGCGGGUUCGAGUCCCGUACGGAACG [G9A U19G C31G]	≤ 0.5
GUUACGUUGGCGUAAUGGUAACGCGUCUCCCUCCUAAGGAGAAGACUGCGGGUUCGAGUCUCGUACGGCACG [C4A C61U A69C]	0.578
GUUCCGUUGGCGUAUUCGUAACGCGUCUCCCUCCUAAGGAGAAGUCUGGGGGUUCGAGUCCCGUACGGAUCG [A15U G17C A45U C49G A70U]	0.528
GUUCCGUUGGGGUAAUGGUAACGGGUCUCCCUCCUAAGGAGAAGACUGCGGGUCCGAGUCCCGUACCGAACG [C11G C24G U54C G67C]	≤ 0.5
GUUCGGUUGGCGAAAUGGUAAGGCGUCUGCCUCCUAAGGUGAAGACUGCGGGUUCGAGUCCCGUACGGAACG [C5G U13A C22G C29G A40U]	0.556
GUUCCGUUGGCGUAAUGGUUACGCGUCUCCCUCAUAAGGAGAAGACUGCGGGUUCGAGUCCCGUACGGAACG [A20U C34A]	0.7
GUUUCGUUGGCGUAAUGGUAACACGUCUCCCUCCUAAGGCGAAGACUGCGGGUACGAGACCCGUACGGAACG [C4U G23A A40C U54A U59A]	≤ 0.5
GUUCCGGUGGCGUAAUGGUAACGCGUCUCCCUCCUAAGGAGAAGACUGCGGGUUCGAGUCCCGUACGGCACG [U7G A69C]	0.851
GUUCCGUAAGCGUAAUGGUAACGCGUCUCCCUCCUAAGGAGAAGACUGCGGGUUCGAGUGCCGUACGGAACG [U8A G9A C60G]	≤ 0.5
GUUCCGUUGGCGUAAUGGUAACACGUCUCCCUCCUAAGGAGAAGACUGCGGGUUCGAAUCCCGUACGGAACG [G23A G58A]	0.715
GUUCCGUAGGCGUAAUGGUAGCGCGUCUCCCUCCUGAGGAGAAGACUGCGGGUUCGAGUCCCGUACGGAACG [U8A A21G A36G]	0.65
GCUCCGUUGGCGUAAUGGUAACGCGUCUCCCUCCUAAGGAGAAGACAGCGGGAUCGAGUCCCGUACGGAACG [U2C U47A U53A]	≤ 0.5
GUUCCAUUGGAGUAAUGGUGACGCGUCUCCCUCCUAAGGAGAAGACUGCGGGUUCGAGUCCAGUACGGAACG [G6A C11A A20G C62A]	≤ 0.5
GUUCCGCUGGCGUAAUGGUAACGCGUCUCCUGCCUAAGGAGAAGACUGCGGGUUCGAGUCCCGUACGGAACG [U7C C31U U32G]	0.542
GUUCCGUUGGCGUAAUGGUAAAGCGUCUCCAUCCUAAGGAGAAGACUGCGGGCUCGCGUCCCGUACGGAACG [C22A C31A U53C A57C]	≤ 0.5
GUUCCGUUGGCGUAAUGGUAAGGCGUCUCCCUCCUAAGGAGAAGACUACGGGUUCGAGUCCCGUACGGAACG [C22G G48A]	0.988
GUUCCGUUGGCGUAAUGGUAACGCGUCUCCCUCCUAAGGAGAGGACUGCGGGUUCGACUCCUGUACGGAACG [A43G G58C C62U]	0.537
GUUGCGUUGGUGUAAUGGUAAGGCGUCUCCCUCCUAAGGUGAGGACUGCGGGCUCGAGUCCCGUACGGAGCG [C4G C11U C22G A40U A43G U53C A70G]	≤ 0.5

Source: the RNAGym collection of RNA variant scans (doi:10.1126/science.aae0568)
